Results from ChEMBL document CHEMBL5058577, “EUbOPEN Chemogenomics Library 2 (Multiplex)” (2022).

Tested on: HEK-293T
Assay: Multiplex assay against HEK293T
Type: toxicity, cell-based
Conditions: human
Summary of the method: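 Tubulin, mitochondrial-mass and membrane-permeability phenotypes are per cents of healthy-nucleus cells. Cells were gated by CellPathfinder machine learning into Hoechst high-intensity objects or normal cells, normal cells into healthy, pyknosed or fragmented nuclei, and pyknosed cells into mitotic or apoptotic. Before that, live cells stained at seeding with Hoechst33342, BioTracker Green Microtubule Cytoskeleton Dye, MitoTracker Red and Annexin V Alexa Fluor 680 were imaged on a CQ1 microscope at 37°C and 5% CO2 after compound addition.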

[1] = 12 h, 1 µM, compound concentration 1 uM, replicate 1
[2] = 12 h, 1 µM, compound concentration 1 uM, replicate 2
[3] = 12 h, 10 µM, compound concentration 10 uM, replicate 1
[4] = 12 h, 10 µM, compound concentration 10 uM, replicate 2
[5] = 24 h, 1 µM, compound concentration 1 uM, replicate 1
[6] = 24 h, 1 µM, compound concentration 1 uM, replicate 2
[7] = 24 h, 10 µM, compound concentration 10 uM, replicate 1
[8] = 24 h, 10 µM, compound concentration 10 uM, replicate 2
[9] = 48 h, 1 µM, compound concentration 1 uM, replicate 1
[10] = 48 h, 1 µM, compound concentration 1 uM, replicate 2
[11] = 48 h, 10 µM, compound concentration 10 uM, replicate 1
[12] = 48 h, 10 µM, compound concentration 10 uM, replicate 2

Structure (SMILES): Cc1cc(-c2ccc3c(c2)CC[C@H]3N2CC3(CCN(C(=O)Cc4cn5cc(C)sc5n4)CC3)C2)ncn1 [PF-5190457]
- Population Apoptotic (%) [1]: 36%
- Population Fragmented Nuclei (%) [1]: 5%
- Population Healthy Nuclei (%) [1]: 83%
- Population Hoechst High Intensity Objects (%) [1]: 5%
- Population Membrane Permeable-Phenotype (%) [1]: 0%
- Population Mitochondria Different-Phenotype (%) [1]: 40%
- Population Mitotic Cells (%) [1]: 63%
- Population Normal (%) [1]: 94%
- Population Pyknosed Nuclei (%) [1]: 11%
- Population Tubulin-Different-Phenotype (%) [1]: 25%
- Total Cell Count [1]: 418
- Population Apoptotic (%) [2]: 47%
- Population Fragmented Nuclei (%) [2]: 8%
- Population Healthy Nuclei (%) [2]: 72%
- Population Hoechst High Intensity Objects (%) [2]: 10%
- Population Mitochondria Different-Phenotype (%) [2]: 53%
- Population Mitotic Cells (%) [2]: 52%
- Population Normal (%) [2]: 89%
- Population Pyknosed Nuclei (%) [2]: 19%
- Population Tubulin-Different-Phenotype (%) [2]: 22%
- Total Cell Count [2]: 258
- Population Apoptotic (%) [3]: 40%
- Population Fragmented Nuclei (%) [3]: 9%
- Population Healthy Nuclei (%) [3]: 75%
- Population Hoechst High Intensity Objects (%) [3]: 11%
- Population Membrane Permeable-Phenotype (%) [3]: 0%
- Population Mitochondria Different-Phenotype (%) [3]: 53%
- Population Mitotic Cells (%) [3]: 60%
- Population Normal (%) [3]: 88%
- Population Pyknosed Nuclei (%) [3]: 14%
- Population Tubulin-Different-Phenotype (%) [3]: 37%
- Total Cell Count [3]: 455
- Population Apoptotic (%) [4]: 54%
- Population Fragmented Nuclei (%) [4]: 3%
- Population Healthy Nuclei (%) [4]: 80%
- Population Hoechst High Intensity Objects (%) [4]: 8%
- Population Mitochondria Different-Phenotype (%) [4]: 70%
- Population Mitotic Cells (%) [4]: 45%
- Population Normal (%) [4]: 91%
- Population Pyknosed Nuclei (%) [4]: 16%
- Population Tubulin-Different-Phenotype (%) [4]: 40%
- Total Cell Count [4]: 322
- Population Apoptotic (%) [5]: 21%
- Population Fragmented Nuclei (%) [5]: 8%
- Population Healthy Nuclei (%) [5]: 77%
- Population Hoechst High Intensity Objects (%) [5]: 2%
- Population Membrane Permeable-Phenotype (%) [5]: 0%
- Population Mitochondria Different-Phenotype (%) [5]: 24%
- Population Mitotic Cells (%) [5]: 78%
- Population Normal (%) [5]: 97%
- Population Pyknosed Nuclei (%) [5]: 13%
- Population Tubulin-Different-Phenotype (%) [5]: 16%
- Total Cell Count [5]: 549
- Population Apoptotic (%) [6]: 45%
- Population Fragmented Nuclei (%) [6]: 11%
- Population Healthy Nuclei (%) [6]: 78%
- Population Hoechst High Intensity Objects (%) [6]: 7%
- Population Membrane Permeable-Phenotype (%) [6]: 1%
- Population Mitochondria Different-Phenotype (%) [6]: 35%
- Population Mitotic Cells (%) [6]: 54%
- Population Normal (%) [6]: 92%
- Population Pyknosed Nuclei (%) [6]: 9%
- Population Tubulin-Different-Phenotype (%) [6]: 11%
- Total Cell Count [6]: 352
- Population Apoptotic (%) [7]: 25%
- Population Fragmented Nuclei (%) [7]: 10%
- Population Healthy Nuclei (%) [7]: 75%
- Population Hoechst High Intensity Objects (%) [7]: 5%
- Population Membrane Permeable-Phenotype (%) [7]: 1%
- Population Mitochondria Different-Phenotype (%) [7]: 28%
- Population Mitotic Cells (%) [7]: 74%
- Population Normal (%) [7]: 94%
- Population Pyknosed Nuclei (%) [7]: 14%
- Population Tubulin-Different-Phenotype (%) [7]: 30%
- Total Cell Count [7]: 638
- Population Apoptotic (%) [8]: 36%
- Population Fragmented Nuclei (%) [8]: 5%
- Population Healthy Nuclei (%) [8]: 81%
- Population Hoechst High Intensity Objects (%) [8]: 6%
- Population Membrane Permeable-Phenotype (%) [8]: 0%
- Population Mitochondria Different-Phenotype (%) [8]: 51%
- Population Mitotic Cells (%) [8]: 63%
- Population Normal (%) [8]: 93%
- Population Pyknosed Nuclei (%) [8]: 13%
- Population Tubulin-Different-Phenotype (%) [8]: 23%
- Total Cell Count [8]: 425
- Population Apoptotic (%) [9]: 25%
- Population Fragmented Nuclei (%) [9]: 14%
- Population Healthy Nuclei (%) [9]: 79%
- Population Hoechst High Intensity Objects (%) [9]: 1%
- Population Membrane Permeable-Phenotype (%) [9]: 1%
- Population Mitochondria Different-Phenotype (%) [9]: 18%
- Population Mitotic Cells (%) [9]: 74%
- Population Normal (%) [9]: 98%
- Population Pyknosed Nuclei (%) [9]: 5%
- Population Tubulin-Different-Phenotype (%) [9]: 9%
- Total Cell Count [9]: 873
- Population Apoptotic (%) [10]: 39%
- Population Fragmented Nuclei (%) [10]: 12%
- Population Healthy Nuclei (%) [10]: 80%
- Population Hoechst High Intensity Objects (%) [10]: 3%
- Population Mitochondria Different-Phenotype (%) [10]: 21%
- Population Mitotic Cells (%) [10]: 60%
- Population Normal (%) [10]: 96%
- Population Pyknosed Nuclei (%) [10]: 6%
- Population Tubulin-Different-Phenotype (%) [10]: 10%
- Total Cell Count [10]: 531
- Population Apoptotic (%) [11]: 24%
- Population Fragmented Nuclei (%) [11]: 14%
- Population Healthy Nuclei (%) [11]: 77%
- Population Hoechst High Intensity Objects (%) [11]: 2%
- Population Membrane Permeable-Phenotype (%) [11]: 0%
- Population Mitochondria Different-Phenotype (%) [11]: 27%
- Population Mitotic Cells (%) [11]: 76%
- Population Normal (%) [11]: 97%
- Population Pyknosed Nuclei (%) [11]: 8%
- Population Tubulin-Different-Phenotype (%) [11]: 20%
- Total Cell Count [11]: 927
- Population Apoptotic (%) [12]: 46%
- Population Fragmented Nuclei (%) [12]: 13%
- Population Healthy Nuclei (%) [12]: 78%
- Population Hoechst High Intensity Objects (%) [12]: 4%
- Population Mitochondria Different-Phenotype (%) [12]: 32%
- Population Mitotic Cells (%) [12]: 53%
- Population Normal (%) [12]: 95%
- Total Cell Count [12]: 520
